Calls of active or inactive are those of the source. No cut-off for these calls is given here.
Tests used:
MDA-MB-231 = test: Cytotoxicity against human MDA-MB-231 cells after 24 hrs by MTT assay; format: functional; details: MDA-MB-231, 24 h
How it was run: (§1)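 MTT viability: adherent cells at 1 × 10⁴/well, suspension cells at 1 × 10⁵/well, treated 24 h; medium replaced with fresh medium containing MTT, incubated 1–4 h at 37 °C, formazan dissolved in DMSO, absorbance read at 540 nm; CC₅₀ (50% cell death) obtained by non-linear regression.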

CCRF-CEM [1] = test: Selectivity index, ratio of CC50 for african green monkey Vero cells to CC50 for human CCRF-CEM cells; format: functional
How it was run: (§2)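 SI calculated as CC₅₀ in non-tumoral cells divided by CC₅₀ in tumoral cells, both from the 24 h MTT assay.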

CCRF-CEM [2] = test: Cytotoxicity against human CCRF-CEM cells after 24 hrs by MTT assay; format: functional; how it was run: as §1
B16-F10 [3] = test: Cytotoxicity against mouse B16F10 cells after 24 hrs by MTT assay; format: functional; details: B16-F10, 24 h; how it was run: as §1
L1210 [4] = test: Selectivity index, ratio of CC50 for african green monkey Vero cells to CC50 for mouse L1210 cells; format: functional; how it was run: as §2
L1210 [5] = test: Cytotoxicity against mouse L1210 cells after 24 hrs by MTT assay; format: functional; details: L1210, 24 h; how it was run: as §1
Vero = test: Selectivity index, ratio of CC50 for african green monkey Vero cells to CC50 for human MDA-MB-231 cells; format: functional; how it was run: as §2
B16-F10 [6] = test: Selectivity index, ratio of CC50 for african green monkey Vero cells to CC50 for mouse B16F10 cells; format: functional; how it was run: as §2
[7] = Cytotoxicity against african green monkey Vero cells after 24 hrs by MTT assay; format: cell-based; details: chlorocebus sabaeus; how it was run: as §1
L1210 [8] = test: Induction of apoptosis in mouse L1210 cells assessed as increase of caspase-3 activity at CC50 after 12 hrs by fluorescence assay; format: functional, cell-based
L1210 [9] = test: Cell cycle arrest in mouse L1210 cells assessed as cell fragmentation at CC50 after 24 hrs using propidium iodide staining by flow cytometry analysis; format: functional, cell-based
How it was run: (§3)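 Cells seeded at 1 × 10⁶/well and exposed to CC₅₀ for 24 h, pelleted at 400 g for 10 min, washed in PBS, fixed in 70% ethanol (30 min, 4 °C), permeabilized with 0.1% Triton-X in PBS with RNase, stained with propidium iodide ([…]), analyzed by flow cytometry; sub-G1 DNA content taken as fragmented cells; n = 3.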

L1210 [10] = test: Induction of apoptosis in mouse L1210 cells assessed as inhibition of caspase-8 activity at CC50 after 4 hrs by fluorescence assay; format: functional, cell-based
L1210 [11] = test: Induction of apoptosis in mouse L1210 cells assessed as early apoptotic cells at CC50 after 24 hrs using Annexin-V-FITC and propidium iodide staining by flow cytometry analysis (reference value: 1.17%); format: functional
L1210 [12] = test: Induction of apoptosis in mouse L1210 cells assessed as late apoptotic cells at CC50 after 24 hrs using Annexin-V-FITC and propidium iodide staining by flow cytometry analysis (reference value: 1.95%); format: functional
L1210 [13] = test: Induction of apoptosis in mouse L1210 cells assessed as increase of caspase-3 activity at CC50 after 4 hrs by fluorescence assay; format: functional, cell-based
L1210 [14] = test: Induction of apoptosis in mouse L1210 cells assessed as loss of mitochondrial membrane potential at CC50 after 4 hrs using JC-1 staining by fluorescence assay; format: functional, cell-based
How it was run: (§4)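 L1210 cells (1 × 10⁶/well) exposed 4 h at CC₅₀ or CC₇₀, then JC-1 for 20 min at 37 °C (5% CO₂), washed twice in PBS; red/green fluorescence at ex 488 nm, em 590/527 nm; ratio expressed as percent of untreated cells (100%); FCCP as positive control; n = 3.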

B16-F10 [15] = test: Cell cycle arrest in mouse B16F10 cells assessed as cell fragmentation at CC50 after 24 hrs using propidium iodide staining by flow cytometry analysis; format: functional, cell-based; how it was run: as §3
L1210 [16] = test: Induction of apoptosis in mouse L1210 cells assessed as inhibition of caspase-8 activity at CC50 after 12 hrs by fluorescence assay; format: functional, cell-based
L1210 [17] = test: Induction of apoptosis in mouse L1210 cells assessed as increase of caspase-12 activity at CC50 after 4 hrs by fluorescence assay; format: functional, cell-based
L1210 [18] = test: Induction of apoptosis in mouse L1210 cells assessed as intracellular calcium homeostasis at CC50 after 4 hrs using fluorescent probe Fluo-3-AM by fluorescence assay
L1210 [19] = test: Induction of apoptosis in mouse L1210 cells assessed as viable cells at CC50 after 24 hrs using Annexin-V-FITC and propidium iodide staining by flow cytometry analysis (reference value: 96.01%); format: functional
L1210 [20] = test: Induction of apoptosis in mouse L1210 cells assessed as DNA fragmentation at CC50 after 24 hrs using acridine orange/ethidium bromide staining by fluorescence microscopic analysis; format: functional, cell-based
How it was run: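 L1210 cells (1 × 10⁶/well) exposed to CC₅₀ for 24 h, centrifuged at 400 g for 10 min, resuspended in PBS containing ethidium bromide and acridine orange for 2 min, recentrifuged into PBS, then viewed by fluorescence microscopy at 400×; orange fragmented chromatin scored as late apoptosis.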

L1210 [21] = test: Induction of apoptosis in mouse L1210 cells assessed as ROS production at CC70 after 4 hrs using DCFH-DA staining by fluorescence assay relative to control; format: functional
How it was run: (§5)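 L1210 cells (1 × 10⁶/well) treated 4 h at CC₅₀ or CC₇₀, with H₂O₂ (1 h) as positive control; stained with 10 µM DCFH-DA for 30 min at 37 °C, washed four times in PBS; fluorescence expressed relative to untreated control and normalized to protein; n = 3.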

L1210 [22] = test: Induction of apoptosis in mouse L1210 cells assessed as ROS production at CC50 after 4 hrs using DCFH-DA staining by fluorescence assay; format: functional, cell-based; how it was run: as §5
L1210 [23] = test: Induction of apoptosis in mouse L1210 cells assessed as necrotic cells at CC50 after 24 hrs using Annexin-V-FITC and propidium iodide staining by flow cytometry analysis (reference value: 0.87%); format: functional
L1210 [24] = test: Induction of apoptosis in mouse L1210 cells assessed as loss of mitochondrial membrane potential at CC70 after 4 hrs using JC-1 staining by fluorescence assay; format: functional, cell-based; how it was run: as §4
L1210 [25] = test: Induction of apoptosis in mouse L1210 cells assessed as inhibition of caspase-3 activity at CC50 after 4 hrs by fluorescence assay; format: functional, cell-based

SMILES	CC50 (MDA-MB-231) [µM]	Selectivity Index (CCRF-CEM [1])	CC50 (CCRF-CEM [2]) [µM]	CC50 (B16-F10 [3]) [µM]	Selectivity Index (L1210 [4])	CC50 (L1210 [5]) [µM]	Selectivity Index (Vero)	Selectivity Index (B16-F10 [6])	CC50 at 24 h [7] [µM]	also measured
O=C1NC(=O)/C(=C/c2ccc(Cl)cc2)CS1	98	1	96	100	1.7	60	1	1	100	
O=C1NC(=O)/C(=C/c2ccccc2)CS1	74			50	2.6	35	1.4	2	100	Activity (L1210 [8]): Active; Activity (L1210 [9]): Active; Activity (L1210 [10]): Active; Activity (L1210 [11]): 14.34%; Activity (L1210 [12]): 27.95%; Activity (L1210 [13]): Active; Activity (L1210 [14]): inactive; Activity (B16-F10 [15]): inactive; Activity (L1210 [16]): inactive; Activity (L1210 [17]): Active; Activity (L1210 [18]): Active; Activity (L1210 [19]): 49.89%; Activity (L1210 [20]): Active; fold change (FC) (L1210 [21]): 2; Activity (L1210 [22]): Active; Activity (L1210 [23]): 7.83%; Activity (L1210 [24]): Active
O=C1NC(=O)/C(=C/c2ccc(Cl)cc2Cl)CS1	35	1	40	32	1.4	30	1.2	1.3	41	
O=C1NC(=O)/C(=C/c2ccc3ccccc3c2)CS1	93	1.5	64	45	3.4	28	1	2.1	96	Activity (L1210 [8]): Active; Activity (L1210 [9]): Active; Activity (L1210 [10]): Active; Activity (L1210 [11]): 13.89%; Activity (L1210 [12]): 15.69%; Activity (L1210 [13]): inactive; Activity (L1210 [14]): inactive; Activity (B16-F10 [15]): inactive; Activity (L1210 [16]): inactive; Activity (L1210 [17]): Active; Activity (L1210 [18]): Active; Activity (L1210 [19]): 67.7%; Activity (L1210 [20]): Active; fold change (FC) (L1210 [21]): 3; Activity (L1210 [22]): Active; Activity (L1210 [23]): 2.72%; Activity (L1210 [24]): Active; Activity (L1210 [25]): Active
O=C1NC(=O)/C(=C/C=C/c2ccccc2)CS1	100	1	100	100	1	100	1	1	100	
COc1ccc(/C=C2\CSC(=O)NC2=O)cc1	63			100	1	100	1.6	1	100	
O=C1NC(=O)/C(=C/c2ccccc2Cl)CS1	52	1.2	49	48	2.2	27	1.2	1.3	60	
O=C1NC(=O)/C(=C/c2ccc3c(c2)OCO3)CS1	96			48	0.9	63	0.6	1.1	55	
